Data on 40 molecules can be found in ChEMBL document CHEMBL4130623, “Discovery of Highly Potent Pinanamine-Based Inhibitors against Amantadine- and Oseltamivir-Resistant Influenza A Viruses” (J Med Chem, 2018).

Calls of active or inactive are those of the source. The rule behind the calls is not given here.

As a reminder, the EC50 is the concentration giving half of the maximal effect.

Holding throughout (format): functional, organism-based
Test [1] has as its system Influenza A virus. Briefly: Antiviral activity against Influenza A virus (A/Guangzhou/GIRD/07/2009 (H1N1)) infected in MDCK cells assessed as reduction in virus-induced cytopathic effect at less than cytotoxic MCC level after 48 hrs by microscopic analysis. Background: Damage to the host cells serves as the signal in cytopathic effect assays.
The subject of test [2] is Influenza A virus. The test can be described thus: Antiviral activity against Influenza A virus (A/HK/68) by CCK-8 reagent based assay.
The subject of test [3] is Influenza A virus. Briefly: Antiviral activity against Influenza A virus (A/WSN/33) by CCK-8 reagent based assay. To be noted: A/WSN/1933(H1N1). (In general: Tetrazolium assays rely on reduction of a dye to a coloured formazan, in cell work by metabolically active cells.)
Test [4] deals with Influenza A virus. The test can be described thus: Antiviral activity against Influenza A virus (A/Guangzhou/GIRD/07/2009 (H1N1)) infected in MDCK cells assessed as reduction in virus-induced cytopathic effect after 48 hrs by microscopic analysis. The method in brief:
(§1)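 MDCK monolayers (5×10^4 cells/well, grown 24 h) were rinsed twice, infected with 100 TCID50 virus for 2 h at 37 °C in 5% CO2, and the inoculum was removed. Two-fold serial compound dilutions in DMEM with 1.5 µg/mL trypsin were added and incubated 48 h at 34 °C. CPE percentage was scored by microscope and EC50 fitted by non-linear regression.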

The subject of test [5] is Influenza A virus. The test can be described thus: Antiviral activity against Influenza A virus (A/PR/8/34 (H1N1)) infected in MDCK cells assessed as reduction in virus-induced cytopathic effect after 48 hrs by microscopic analysis. The settings on record: A/Puerto Rico/8/1934(H1N1). The method in brief:
as §1

The test system of test [6] is Influenza A virus. Briefly: Antiviral activity against Influenza A virus (A/HK/68(H3N2)) infected in MDCK cells assessed as reduction in virus-induced cytopathic effect after 48 hrs by microscopic analysis. The method in brief:
as §1

Test [7] deals with Influenza A virus. Briefly: Antiviral activity against Influenza A virus (A/WSN/33 (H1N1)) infected in MDCK cells assessed as reduction in virus-induced cytopathic effect after 48 hrs by microscopic analysis. The settings on record: A/WSN/1933(H1N1). The method in brief:
as §1

The subject of test [8] is Influenza A virus. The test can be described thus: Antiviral activity against Influenza A virus (A/duck/Guangdong/1/1996 (H7N3)) infected in MDCK cells assessed as reduction in virus-induced cytopathic effect after 48 hrs by microscopic analysis. An outline of the steps:
as §1

Test [9] relates to H3N2 subtype. Briefly: Antiviral activity against Influenza A virus (A/Aichi/2/68 (H3N2)) infected in MDCK cells assessed as reduction in virus-induced cytopathic effect after 48 hrs by microscopic analysis. The settings on record: A/Aichi/2/1968(H3N2). The method in brief: as §1
Test [10] concerns Influenza A virus. The test can be described thus: Antiviral activity against Influenza A virus (A/duck/HK/Y280/97 (H9N2)) infected in MDCK cells assessed as reduction in virus-induced cytopathic effect after 48 hrs by microscopic analysis. The method in brief:
as §1

Take `Cc1ccsc1CN[C@@H]1C[C@H]2C[C@@H]([C@H]1C)C2(C)C`: in test [1], the inhibition entry is “inactive”. The outcome in test [2] and in test [3] was Active.

Turning to `Cc1csc(CN[C@@H]2CC3CC([C@H]2C)C3(C)C)n1` (single isomer, unassigned), the EC50 in test [4] was 75000 nM. Further, the outcome in [2] and in test [3] was Active.

In the case of `C[C@@H]1C2CC(C[C@H]1NCc1sccc1C1CCCC1)C2(C)C` (single isomer, unassigned), the concentration for a half-maximal effect (EC50) in test [4] is 690 nM.

Regarding `Cc1csc(CN[C@@H]2CC3CC([C@H]2C)C3(C)C)c1` (single isomer, unassigned), the concentration for a half-maximal effect (EC50) in [4] was 200 nM. For the same molecule, the outcome in [2] and in test [3] was Active.

For `C=Cc1ccsc1CN[C@@H]1CC2CC([C@H]1C)C2(C)C` (single isomer, unassigned), the EC50 in test [4] was 1820 nM. The result in test [2] and in test [3] was Active.

For the molecule `C[C@@H]1C2CC(C[C@H]1NCc1ccsc1)C2(C)C` (single isomer, unassigned), the concentration for a half-maximal effect (EC50) in [4] is 28600 nM. Also, the outcome in [2] and in [3] was Active.

As to `C[C@@H]1C2CC(C[C@H]1NCc1cccs1)C2(C)C` (single isomer, unassigned), in test [4], the EC50 amounted to 6420 nM. In addition, the outcome in [2] and in test [3] was Active.

On to `C[C@@H]1C2CC(C[C@H]1NCc1ccoc1)C2(C)C` (single isomer, unassigned), for which the concentration for a half-maximal effect (EC50) in test [4] was found to be 60500 nM.

As to `C[C@@H]1C2CC(C[C@H]1NCc1cc(C3CC3)cs1)C2(C)C` (single isomer, unassigned), the concentration giving a half-maximal response (EC50) in test [4] stood at 6680 nM. Moreover, the result in test [2] and in test [3] was Active.

For the molecule `C[C@@H]1C2CC(C[C@H]1NCc1cc(Br)cs1)C2(C)C` (single isomer, unassigned), in test [4], the 50% effective concentration (EC50) turned out to be 5160 nM. Moreover, the result in test [2] and in test [3] was Active.

Consider `CCCCc1ccsc1CN[C@@H]1CC2CC([C@H]1C)C2(C)C` (single isomer, unassigned), for which the EC50 in test [4] was found to be 10300 nM. Further, the outcome in test [2] and in [3] was Active.

For the molecule `CCCCc1csc(CN[C@@H]2CC3CC([C@H]2C)C3(C)C)c1` (single isomer, unassigned), the concentration for a half-maximal effect (EC50) in test [4] came to 460 nM.

For `C=C(C)c1csc(CN[C@@H]2CC3CC([C@H]2C)C3(C)C)c1` (single isomer, unassigned), in test [1], the inhibition entry is “inactive”.

Take `C=Cc1csc(CN[C@@H]2CC3CC([C@H]2C)C3(C)C)c1` (single isomer, unassigned): the inhibition result in test [1] was “inactive”. The outcome in [2] and in test [3] was Active.

Consider `CCCc1ccsc1CN[C@@H]1CC2CC([C@H]1C)C2(C)C` (single isomer, unassigned), for which the inhibition entry in [1] was “inactive”. Further, the outcome in test [2] and in test [3] was Active.

In the case of `CCCc1csc(CN[C@@H]2CC3CC([C@H]2C)C3(C)C)c1` (single isomer, unassigned), the inhibition result in test [1] was “inactive”. The result in test [2] and in test [3] was Active.

In the case of `CCOc1ccsc1CN[C@@H]1CC2CC([C@H]1C)C2(C)C` (single isomer, unassigned), the inhibition entry in [1] is “inactive”. In addition, the outcome in test [2] and in [3] was Active.

On to `CCc1ccc(CN[C@@H]2CC3CC([C@H]2C)C3(C)C)s1` (single isomer, unassigned), for which, in [1], the inhibition result was “inactive”.

Regarding `CCc1ccsc1CN[C@@H]1CC2CC([C@H]1C)C2(C)C` (single isomer, unassigned), the inhibition result in test [1] was “inactive”. Besides, the result in test [2] and in test [3] was Active.

With `CCc1csc(CN[C@@H]2CC3CC([C@H]2C)C3(C)C)c1` (single isomer, unassigned), the inhibition result in test [1] was “inactive”.

Regarding `CSc1ccc(CN[C@@H]2CC3CC([C@H]2C)C3(C)C)s1` (single isomer, unassigned), the inhibition result in test [1] is “inactive”. For the same molecule, the outcome in [2] and in test [3] was Active.

Take `C[C@@H]1C2CC(C[C@H]1NCc1cc(-c3ccccc3)cs1)C2(C)C` (single isomer, unassigned): the inhibition result in [1] is “inactive”.

As for `C[C@@H]1C2CC(C[C@H]1NCc1cc(-c3ccsc3)cs1)C2(C)C` (single isomer, unassigned), in [1], the inhibition result is “inactive”.

For the molecule `C[C@@H]1C2CC(C[C@H]1NCc1cc(C3CCCC3)cs1)C2(C)C` (single isomer, unassigned), the inhibition result in [1] is “inactive”.

`C[C@@H]1C2CC(C[C@H]1NCc1cc(C3CCCCC3)cs1)C2(C)C` (single isomer, unassigned): in test [1], the inhibition entry was “inactive”.

Turning to `C[C@@H]1C2CC(C[C@H]1NCc1ccc(-c3ccc(Br)s3)s1)C2(C)C` (single isomer, unassigned), the inhibition result in test [1] was “inactive”.

For `C[C@@H]1C2CC(C[C@H]1NCc1ccc(Br)s1)C2(C)C` (single isomer, unassigned), the inhibition entry in test [1] is “inactive”.

In the case of `C[C@@H]1C2CC(C[C@H]1NCc1ccc(C(C)(C)C)s1)C2(C)C` (single isomer, unassigned), the inhibition entry in test [1] is “inactive”.

With `C[C@@H]1C2CC(C[C@H]1NCc1ccc(Cl)s1)C2(C)C` (single isomer, unassigned), in test [1], the inhibition result was “inactive”.

In the case of `C[C@@H]1C2CC(C[C@H]1NCc1ccco1)C2(C)C` (single isomer, unassigned), the inhibition entry in [1] was “inactive”.

With `C[C@@H]1C2CC(C[C@H]1NCc1cnccn1)C2(C)C` (single isomer, unassigned), the inhibition entry in test [1] is “inactive”.

Consider `C[C@@H]1C2CC(C[C@H]1NCc1cncnc1)C2(C)C` (single isomer, unassigned), for which, in test [1], the inhibition entry was “inactive”.

In the case of `C[C@@H]1C2CC(C[C@H]1NCc1sccc1-c1ccccc1)C2(C)C` (single isomer, unassigned), in [1], the inhibition result is “inactive”.

In the case of `C[C@@H]1C2CC(C[C@H]1NCc1sccc1-c1ccsc1)C2(C)C` (single isomer, unassigned), the inhibition entry in [1] was “inactive”.

Turning to `C[C@@H]1C2CC(C[C@H]1NCc1sccc1Br)C2(C)C` (single isomer, unassigned), the inhibition entry in [1] is “inactive”. The outcome in test [2] and in test [3] was Active.

Consider `C[C@@H]1C2CC(C[C@H]1NCc1sccc1C1CCCCC1)C2(C)C` (single isomer, unassigned), for which, in test [1], the inhibition result was “inactive”.

Consider `Cc1ccc(CN[C@@H]2CC3CC([C@H]2C)C3(C)C)s1` (single isomer, unassigned), for which the inhibition result in test [1] was “inactive”. In addition, the outcome in [2] and in [3] was Active.

Turning to `Cc1n[nH]cc1CN[C@@H]1CC2CC([C@H]1C)C2(C)C` (single isomer, unassigned), in test [1], the inhibition entry was “inactive”.

`NC12CC3CC(CC(C3)C1)C2` [AMANTADINE]: the EC50 in test [5] was more than 100000 nM; in [4] it was more than 100000 nM; in test [6], 1000 nM; in test [7], more than 100000 nM.

On to `CCOC(=O)C1=C[C@@H](OC(CC)CC)[C@H](NC(C)=O)[C@@H](N)C1` [OSELTAMIVIR], for which the concentration giving a half-maximal response (EC50) in [8] was 2670 nM; in test [9], 990 nM; in test [10], more than 10000 nM; in test [5] it was 130 nM; in test [6], 2300 nM; in [7], 400 nM.
